Calls of active or inactive are those of the source. No cut-off for these calls is given here.
What was measured:
HT-1080 [1] = experiment: Anti-ferroptotic activity in human HT-1080 cells assessed as cell viability incubated for 24 hrs by Cell-titer-glo assay; type: functional, cell-based
Method in brief: (§1)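 Seeded at 2000–5000 cells/well; 24 h later cells were co-treated with 1 μM RSL3 and graded inhibitor concentrations for 24 h, then viability was read. EC50 came from sigmoidal nonlinear regression fits. Three independent experiments, means ± SD. HT-1080 and H9c2 were grown in DMEM; BJ in α-MEM with nonessential amino acids and 1 mM pyruvate; all media had 10% FBS.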

[2] = Antioxidant activity assessed as DPPH radical scavenging activity incubated for 1 hr by spectrophotometric analysis; type: functional
Method in brief: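 Compound in DMSO was mixed with methanolic DPPH to give 40 μM DPPH (final) across a range of compound concentrations. After 1 h at room temperature, absorbance was read at 517 nm. Scavenging % = [A(DMSO) − A(sample)]/[A(DMSO) − A(methanol)] × 100, with DMSO as zero control and methanol as blank.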

[3] = Antioxidant activity assessed as ABTS radical scavenging activity measured for 6 mins by absorbance based analysis; type: functional
Method in brief: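 ABTS (14 mM stock in water) was oxidised with 2.45 mM (final) potassium persulfate in the dark at room temperature for 18 h. The radical was diluted to 100 μM in 50 mM sodium phosphate, pH 7.4. Compounds (1–100 μM) were added, incubated at 30 °C for 6 min, and absorbance was read at 415 nm.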

HT-1080 [4] = experiment: Anti-ferroptotic activity against imidazole ketone erastin (IKE) induced ferroptosis in human HT-1080 cells assessed as cell viability incubated for 24 hrs by Cell-titer-glo assay; type: functional, cell-based; conditions: HT-1080, 24 h
Method in brief: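 HT-1080 cells (DMEM, 10% FBS) were seeded at 2000–5000/well. After 24 h they received 2.5 μM IKE plus graded inhibitor concentrations for 24 h, and viability was measured. EC50 came from sigmoidal nonlinear regression. Three independent experiments, means ± SD.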

HT-1080 [5] = experiment: Anti-ferroptotic activity against RSL3 induced ferroptosis in human HT-1080 cells assessed as cell viability incubated for 24 hrs by Cell-titer-glo assay; type: functional, cell-based; conditions: HT-1080, 24 h; method in brief: as §1
786-0 [6] = experiment: Anti-ferroptotic activity against RSL3 induced ferroptosis in human 786-0 cells assessed as cell viability incubated for 24 hrs by Cell-titer-glo assay; type: functional, cell-based; conditions: 786-0, 24 h; method in brief: as §1
BJ = experiment: Anti-ferroptotic activity against RSL3 induced ferroptosis in human BJ cells assessed as cell viability incubated for 24 hrs by Cell-titer-glo assay; type: functional, cell-based; method in brief: as §1
H9c2 = experiment: Anti-ferroptotic activity against RSL3 induced ferroptosis in rat H9c2 cells assessed as cell viability incubated for 24 hrs by Cell-titer-glo assay; type: functional, cell-based; conditions: H9c2, 24 h; method in brief: as §1
786-0 [7] = experiment: Inhibition of RSL3-induced ferroptosis in human 786-0 cells assessed as recovery of shrunken cells at 1 uM measured after 1 day by light microscopy based analysis; type: functional, cell-based
Method in brief: (§2)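 786-O cells were seeded at 5000/well. After 24 h, 1 μM RSL3 was added together with inhibitor at 1 or 0.0625 μM. After one day of incubation, cell morphology (shrinkage, membrane rupture) was inspected by light microscopy.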

786-0 [8] = experiment: Inhibition of RSL3-induced ferroptosis in human 786-0 cells assessed as recovery of membrane rupture at 1 uM measured after 1 day by light microscopy based analysis; type: functional, cell-based; method in brief: as §2
786-0 [9] = experiment: Inhibition of RSL3-induced ferroptosis in human 786-0 cells assessed as recovery in loss of cell morphology at 1 uM measured after 1 day by light microscopy based analysis; type: functional; method in brief: as §2
786-0 [10] = experiment: Inhibition of RSL3-induced ferroptosis in human 786-0 cells assessed as recovery of shrunken cells at 0.0625 uM measured after 1 day by light microscopy based analysis; type: functional, cell-based; method in brief: as §2
786-0 [11] = experiment: Inhibition of RSL3-induced ferroptosis in human 786-0 cells assessed as recovery of membrane rupture at 0.0625 uM measured after 1 day by light microscopy based analysis; type: functional, cell-based; method in brief: as §2
786-0 [12] = experiment: Inhibition of RSL3-induced ferroptosis in human 786-0 cells assessed as recovery from loss of cell morphology at 0.0625 uM measured after 1 day by light microscopy based analysis; type: functional; method in brief: as §2
HT-1080 [13] = experiment: Anti-ferroptotic activity against RSL3 induced ferroptosis in human HT-1080 cells assessed as decrease in lipid peroxidation at 1 uM measured after 8 hrs by C11-BODIPY staining based flow cytometric analysis (reference value: 3.06%); type: functional; set-up: scale not given: the % may be the effect or the level left
HT-1080 [14] = experiment: Anti-ferroptotic activity in human HT-1080 cells assessed as suppression of erastin induced cytosolic ROS accumulation at 1 uM incubated for 24 hrs by DCFH-DA staining based confocal microscopy analysis; type: functional, cell-based
Method in brief: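 HT-1080 cells on glass coverslips (4 × 10^5/well, overnight) were co-treated for 24 h with 5 μM erastin and either DMSO or inhibitor at 1 μM. Cells were washed with PBS, loaded with 10 μM (final) DCFH-DA at 37 °C for 20 min, washed three times and imaged by confocal laser scanning microscopy.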

[15] = Metal chelating activity assessed as Fe3+ chelation at 20 mM at […] absorbance
Method in brief: (§3)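 Compound was dissolved in MeOH at 20 mM and mixed with FeSO4 (Fe2+) or FeCl3 (Fe3+) at 10 mM. Samples were diluted with MeOH/H2O, UV–vis spectra were recorded, and the absorption peak at 261 nm was quantified.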

[16] = Metal chelating activity assessed as Fe2+ chelation at 20 mM at […] absorbance; method in brief: as §3
[17] = Metal chelating activity assessed as Fe3+ chelation by measuring change in UV-vis absorption at 20 mM at […] absorbance; method in brief: as §3
[18] = Metal chelating activity assessed as Fe2+ chelation by measuring change in UV-vis absorption at 20 mM at […] absorbance; method in brief: as §3

## COc1ccc(-c2n[nH]c(-c3ccccc3)c2O)cc1
HT-1080 [1]; Homo sapiens, HT-1080, 24 h
  EC50: 0.0248 µM
HT-1080 [1]; ht-1080
  EC50: 0.0321 µM

## Oc1c(-c2ccccc2)n[nH]c1-c1ccc(Br)cc1
HT-1080 [1]; Homo sapiens, HT-1080, 24 h
  EC50: 0.0226 µM

## Oc1c(-c2ccc(C(F)(F)F)cc2)n[nH]c1-c1ccccc1
HT-1080 [1]; Homo sapiens, HT-1080, 24 h
  EC50: 0.0796 µM

## CCNC(=O)c1ccc(-c2[nH]nc(-c3ccc(Cl)cc3)c2O)cc1
HT-1080 [1]; Homo sapiens, HT-1080, 24 h
  EC50: 0.0819 µM

## Oc1c(-c2ccccc2)n[nH]c1-c1ccco1
HT-1080 [1]; Homo sapiens, HT-1080, 24 h
  EC50: > 1 µM

## COc1ccc(-c2[nH]nc(-c3ccc(Cl)cc3)c2O)cc1OC
HT-1080 [1]; Homo sapiens, HT-1080, 24 h
  EC50: 0.0317 µM

## COc1ccc(-c2[nH]nc(-c3ccc(Cl)cc3)c2O)cc1
HT-1080 [1]; Homo sapiens, HT-1080, 24 h
  EC50: 0.0231 µM

## Oc1ccc(-c2[nH]nc(-c3ccc(Cl)cc3)c2O)cc1O
HT-1080 [1]; Homo sapiens, HT-1080, 24 h
  EC50: 0.0261 µM

## Cn1nc(-c2ccc(Cl)cc2)c(N)c1-c1ccccc1
HT-1080 [1]; Homo sapiens, HT-1080, 24 h
  EC50: 0.721 µM
[2]
  Activity: 14.6 µM
[3]
  Activity: > 200 µM

## Oc1c(-c2ccc(-c3ccccc3)cc2)n[nH]c1-c1ccccc1
HT-1080 [1]; Homo sapiens, HT-1080, 24 h
  EC50: 0.0395 µM

## O=C(O)c1ccc(-c2[nH]nc(-c3ccc(Cl)cc3)c2O)cc1
HT-1080 [1]; Homo sapiens, HT-1080, 24 h
  EC50: > 1 µM

## Oc1c(-c2ccc(F)cc2)n[nH]c1-c1ccccc1
HT-1080 [1]; Homo sapiens, HT-1080, 24 h
  EC50: 0.0796 µM
HT-1080 [1]; ht-1080
  EC50: 0.0424 µM

## Oc1ccc(-c2[nH]nc(-c3ccc(Cl)cc3)c2O)cc1
HT-1080 [1]; Homo sapiens, HT-1080, 24 h
  EC50: 0.0086 µM
HT-1080 [4]
  EC50: 0.0483 µM
HT-1080 [5]
  EC50: 0.0086 µM
786-0 [6]
  EC50: 0.0897 µM
BJ
  EC50: 0.0113 µM
H9c2
  EC50: 0.0433 µM
786-0 [7]
  inhibition: Active
786-0 [8]
  inhibition: Active
786-0 [9]
  inhibition: Active
786-0 [10]
  inhibition: Active
786-0 [11]
  inhibition: Active
786-0 [12]
  inhibition: Active
[2]
  Activity: 3.94 µM
[3]
  Activity: 6.3 µM
HT-1080 [13]
  Activity: 1.42%
HT-1080 [14]
  Activity: Active
[15]
  Activity: inactive
[16]
  Activity: inactive
[17]
  Activity: inactive
[18]
  Activity: inactive

## Oc1c(-c2ccccc2)n[nH]c1-c1ccccc1
HT-1080 [1]; Homo sapiens, HT-1080, 24 h
  EC50: 0.0691 µM

## Clc1ccc(-c2cc(-c3ccccc3)n[nH]2)cc1
HT-1080 [1]; Homo sapiens, HT-1080, 24 h
  EC50: > 1 µM
[2]
  Activity: > 100 µM
[3]
  Activity: > 200 µM

## CCCCc1[nH]nc(-c2ccccc2)c1O
HT-1080 [1]; Homo sapiens, HT-1080, 24 h
  EC50: 0.15 µM

## Oc1c(-c2ccc(Cl)cc2Cl)n[nH]c1-c1ccccc1
HT-1080 [1]; Homo sapiens, HT-1080, 24 h
  EC50: 0.0566 µM

## Oc1c(-c2ccc(Cl)cc2)n[nH]c1-c1ccc(C(F)(F)F)cc1
HT-1080 [1]; Homo sapiens, HT-1080, 24 h
  EC50: 0.187 µM

## CN(C)CCCNC(=O)c1ccc(-c2[nH]nc(-c3ccc(Cl)cc3)c2O)cc1
HT-1080 [1]; Homo sapiens, HT-1080, 24 h
  EC50: 0.0448 µM

## Oc1c(-c2cccc(Cl)c2)n[nH]c1-c1ccccc1
HT-1080 [1]; Homo sapiens, HT-1080, 24 h
  EC50: 0.187 µM

## Oc1c(-c2ccc(Cl)cc2)n[nH]c1-c1cnc[nH]1
HT-1080 [1]; Homo sapiens, HT-1080, 24 h
  EC50: 0.0259 µM

## Oc1c(-c2ccc(Cl)cc2)n[nH]c1-c1cccc2ccccc12
HT-1080 [1]; Homo sapiens, HT-1080, 24 h
  EC50: 0.0448 µM

## Cn1nc(-c2ccc(Cl)cc2)c(O)c1-c1ccccc1
HT-1080 [1]; Homo sapiens, HT-1080, 24 h
  EC50: 0.022 µM

## COC(=O)c1ccc(-c2[nH]nc(-c3ccc(Cl)cc3)c2O)cc1
HT-1080 [1]; Homo sapiens, HT-1080, 24 h
  EC50: 0.0511 µM

## Oc1c(-c2ccc(Cl)cc2)n[nH]c1-c1ccc(F)cc1
HT-1080 [1]; Homo sapiens, HT-1080, 24 h
  EC50: 0.0527 µM

## Oc1c(-c2ccc(Cl)cc2)nn(-c2ccccc2)c1-c1ccccc1
HT-1080 [1]; Homo sapiens, HT-1080, 24 h
  EC50: 0.0246 µM

## Oc1c(-c2ccccc2Cl)n[nH]c1-c1ccccc1
HT-1080 [1]; Homo sapiens, HT-1080, 24 h
  EC50: 0.0949 µM

## CCOC(=O)c1ccc(NC2CCCCC2)c(N)c1
HT-1080 [1]; Homo sapiens, HT-1080, 24 h
  EC50: 0.0234 µM
HT-1080 [4]
  EC50: 0.0752 µM
HT-1080 [5]
  EC50: 0.0234 µM
786-0 [6]
  EC50: 0.253 µM
BJ
  EC50: 0.0382 µM
H9c2
  EC50: 0.0686 µM
786-0 [7]
  inhibition: Active
786-0 [8]
  inhibition: Active
786-0 [9]
  inhibition: Active
786-0 [10]
  inhibition: inactive
786-0 [11]
  inhibition: inactive
786-0 [12]
  inhibition: inactive
[2]
  Activity: 6.48 µM
[3]
  Activity: 49.8 µM
HT-1080 [13]
  Activity: 9.2%

## Oc1c(-c2ccc(Cl)cc2)n[nH]c1-c1ccccc1
HT-1080 [1]; Homo sapiens, HT-1080, 24 h
  EC50: 0.0308 µM
HT-1080 [1]; ht-1080
  EC50: 0.0189 µM
[2]
  Activity: 4.97 µM
[3]
  Activity: 112 µM

## O=C(NO)c1ccc(-c2[nH]nc(-c3ccc(Cl)cc3)c2O)cc1
HT-1080 [1]; Homo sapiens, HT-1080, 24 h
  EC50: 0.0802 µM

## Cc1ccc(-c2[nH]nc(-c3ccc([N+](=O)[O-])cc3)c2O)cc1
HT-1080 [1]; Homo sapiens, HT-1080, 24 h
  EC50: 0.12 µM

## Oc1c(-c2ccc3c(c2)OCO3)n[nH]c1-c1ccccc1
HT-1080 [1]; Homo sapiens, HT-1080, 24 h
  EC50: 0.0274 µM

Source: ChEMBL document CHEMBL5532644, “Discovery of 4-hydroxyl pyrazole derivatives as potent ferroptosis inhibitors” (Eur J Med Chem, 2024)
